Test results reported in ChEMBL document CHEMBL1152599, “Synthesis and in vitro activities of new anticancer duplex drugs linking 2'-deoxy-5-fluorouridine (5-FdU) with 3'-C-ethynylcytidine (ECyd) via a phosphodiester bonding” (2009).

Legend:
Format in all cases: functional
TK-10 = experiment: Anticancer activity against human TK10 cells after 48 hrs by sulforhodamine B assay; conditions: TK-10, 48 h
Outline: (§1)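 Tested in the NCI 60-human-tumour-cell-line screen. Compounds were applied at a minimum of five concentrations in 10-fold dilutions with 48 h exposure. Cell growth was estimated by sulforhodamine B protein staining. GI50 (log10 of molar concentration giving 50% growth inhibition) and TGI were read from the data sheets, dose-response curves and mean graphs. Some cell lines were screened twice.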

SK-OV-3 = experiment: Anticancer activity against human SKOV3 cells after 48 hrs by sulforhodamine B assay; conditions: SK-OV-3, 48 h
Outline: (§2)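 NCI 60-cell-line anticancer screen. Each compound is tested at a minimum of five concentrations in 10-fold dilutions with 48 h drug exposure. Cell viability/growth is estimated by sulforhodamine B protein staining. GI50 is the log10 molar concentration giving 50% growth inhibition, read from the dose-response curves and mean graphs of the NCI data screening report. TGI was taken from double screens.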

HT-29 = experiment: Anticancer activity against human HT-29 cells after 48 hrs by sulforhodamine B assay; conditions: HT-29, 48 h; outline: as §2
CAKI-1 = experiment: Anticancer activity against human Caki1 cells after 48 hrs by sulforhodamine B assay; conditions: CAKI-1, 48 h; outline: as §2
LOX IMVI = experiment: Anticancer activity against human LOXIMVI cells after 48 hrs by sulforhodamine B assay; outline: as §2
A549 = experiment: Anticancer activity against human A549 cells after 48 hrs by sulforhodamine B assay; conditions: A549, 48 h; outline: as §2
NCI/ADR-RES = experiment: Anticancer activity against human NCI/ADR-RES cells after 48 hrs by sulforhodamine B assay; outline: as §2
T47D = experiment: Anticancer activity against human T47D cells after 48 hrs by sulforhodamine B assay; outline: as §1
OVCAR-8 = experiment: Anticancer activity against human OVCAR8 cells after 48 hrs by sulforhodamine B assay; conditions: OVCAR-8, 48 h; outline: as §2
OVCAR-4 = experiment: Anticancer activity against human OVCAR4 cells after 48 hrs by sulforhodamine B assay; conditions: OVCAR-4, 48 h; outline: as §2
SK-MEL-2 = experiment: Anticancer activity against human SK-MEL-2 cells after 48 hrs by sulforhodamine B assay; conditions: SK-MEL-2, 48 h; outline: as §2
K562 = experiment: Anticancer activity against human K562 cells after 48 hrs by sulforhodamine B assay; conditions: K562, 48 h; outline: as §2
NCI-H522 = experiment: Anticancer activity against human NCI-H522 cells after 48 hrs by sulforhodamine B assay; conditions: NCI-H522, 48 h; outline: as §2
BT-549 = experiment: Anticancer activity against human BT549 cells after 48 hrs by sulforhodamine B assay; conditions: BT-549, 48 h; outline: as §2
CCRF-CEM = experiment: Anticancer activity against human CCRF-CEM cells after 48 hrs by sulforhodamine B assay; outline: as §2
SF-268 = experiment: Anticancer activity against human SF268 cells after 48 hrs by sulforhodamine B assay; conditions: SF-268, 48 h; outline: as §2
NCI-H460 = experiment: Anticancer activity against human NCI-H460 cells after 48 hrs by sulforhodamine B assay; conditions: NCI-H460, 48 h; outline: as §2
MDA-N = experiment: Anticancer activity against human MDA-N cells after 48 hrs by sulforhodamine B assay; outline: as §2
SR = experiment: Anticancer activity against human SR cells after 48 hrs by sulforhodamine B assay; outline: as §1
U-251 = experiment: Anticancer activity against human U251 cells after 48 hrs by sulforhodamine B assay; conditions: U-251, 48 h; outline: as §1
UACC-62 = experiment: Anticancer activity against human UACC62 cells after 48 hrs by sulforhodamine B assay; conditions: UACC-62, 48 h; outline: as §1
A498 = experiment: Anticancer activity against human A498 cells after 48 hrs by sulforhodamine B assay; conditions: A498, 48 h; outline: as §2
NCI-H322M = experiment: Anticancer activity against human NCI-H322M cells after 48 hrs by sulforhodamine B assay; outline: as §2
HOP-92 = experiment: Anticancer activity against human HOP92 cells after 48 hrs by sulforhodamine B assay; conditions: HOP-92, 48 h; outline: as §2
HL-60 = experiment: Anticancer activity against human HL-60(TB) cells after 48 hrs by sulforhodamine B assay; conditions: HL-60, 48 h
Outline: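 NCI 60-cell-line anticancer screen. Drugs tested at a minimum of five concentrations at 10-fold dilutions with 48 h exposure. Cell growth estimated by sulforhodamine B protein assay. GI50 is log10 of the molar concentration giving 50% growth inhibition, read from the screening data sheet, dose-response curves and mean graphs.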

SK-MEL-5 = experiment: Anticancer activity against human SK-MEL-5 cells after 48 hrs by sulforhodamine B assay; conditions: SK-MEL-5, 48 h; outline: as §2
EKVX = experiment: Anticancer activity against human EKVX cells after 48 hrs by sulforhodamine B assay; outline: as §2
MDA-MB-435 = experiment: Anticancer activity against human MDA-MB-435 cells after 48 hrs by sulforhodamine B assay; conditions: MDA-MB-435, 48 h; outline: as §2
COLO 205 = experiment: Anticancer activity against human COLO205 cells after 48 hrs by sulforhodamine B assay; conditions: COLO 205, 48 h; outline: as §2
ACHN = experiment: Anticancer activity against human ACHN cells after 48 hrs by sulforhodamine B assay; outline: as §2
[1] = Anticancer activity against human Hs 578T cells after 48 hrs by sulforhodamine B assay; outline: as §2
786-0 = experiment: Anticancer activity against human 786-0 cells after 48 hrs by sulforhodamine B assay; conditions: 786-0, 48 h; outline: as §2
HCT-15 = experiment: Anticancer activity against human HCT15 cells after 48 hrs by sulforhodamine B assay; conditions: HCT-15, 48 h; outline: as §2
[2] = Anticancer activity against human […] cells after 48 hrs by sulforhodamine B assay; outline: as §2
NCI-H226 = experiment: Anticancer activity against human NCI-H226 cells after 48 hrs by sulforhodamine B assay; conditions: NCI-H226, 48 h; outline: as §2
DU-145 = experiment: Anticancer activity against human DU145 cells after 48 hrs by sulforhodamine B assay; conditions: DU-145, 48 h; outline: as §2
SNB-75 = experiment: Anticancer activity against human SNB75 cells after 48 hrs by sulforhodamine B assay; conditions: SNB-75, 48 h; outline: as §1
UACC-257 = experiment: Anticancer activity against human UACC257 cells after 48 hrs by sulforhodamine B assay; conditions: UACC-257, 48 h; outline: as §1
OVCAR-5 = experiment: Anticancer activity against human OVCAR5 cells after 48 hrs by sulforhodamine B assay; conditions: OVCAR-5, 48 h; outline: as §2
SN12C = experiment: Anticancer activity against human SN12C cells after 48 hrs by sulforhodamine B assay; outline: as §2
HOP-62 = experiment: Anticancer activity against human HOP62 cells after 48 hrs by sulforhodamine B assay; conditions: HOP-62, 48 h; outline: as §2
MDA-MB-231 = experiment: Anticancer activity against human MDA-MB-231 cells after 48 hrs by sulforhodamine B assay; conditions: MDA-MB-231, 48 h; outline: as §2
M14 = experiment: Anticancer activity against human M14 cells after 48 hrs by sulforhodamine B assay; conditions: M14, 48 h; outline: as §2
HCC 2998 = experiment: Anticancer activity against human HCC2998 cells after 48 hrs by sulforhodamine B assay; conditions: HCC 2998, 48 h; outline: as §2
HCT-116 = experiment: Anticancer activity against human HCT116 cells after 48 hrs by sulforhodamine B assay; conditions: HCT-116, 48 h; outline: as §2
UO-31 = experiment: Anticancer activity against human UO31 cells after 48 hrs by sulforhodamine B assay; conditions: UO-31, 48 h; outline: as §1
MOLT-4 = experiment: Anticancer activity against human MOLT4 cells after 48 hrs by sulforhodamine B assay; conditions: MOLT-4, 48 h; outline: as §2
KM12 = experiment: Anticancer activity against human KM12 cells after 48 hrs by sulforhodamine B assay; conditions: KM12, 48 h; outline: as §2
Malme-3M = experiment: Anticancer activity against human MALME-3M cells after 48 hrs by sulforhodamine B assay; outline: as §2
SF-539 = experiment: Anticancer activity against human SF539 cells after 48 hrs by sulforhodamine B assay; conditions: SF-539, 48 h; outline: as §2
RXF 393 = experiment: Anticancer activity against human RXF393 cells after 48 hrs by sulforhodamine B assay; conditions: RXF 393, 48 h; outline: as §2
MCF7 = experiment: Anticancer activity against human MCF7 cells after 48 hrs by sulforhodamine B assay; conditions: MCF7, 48 h; outline: as §2
NCI-H23 = experiment: Anticancer activity against human NCI-H23 cells after 48 hrs by sulforhodamine B assay; conditions: NCI-H23, 48 h; outline: as §2
IGROV-1 = experiment: Anticancer activity against human IGROV1 cells after 48 hrs by sulforhodamine B assay; conditions: IGROV-1, 48 h; outline: as §2
OVCAR-3 = experiment: Anticancer activity against human OVCAR-3 cells after 48 hrs by sulforhodamine B assay; conditions: OVCAR-3, 48 h; outline: as §2
SF-295 = experiment: Anticancer activity against human SF295 cells after 48 hrs by sulforhodamine B assay; conditions: SF-295, 48 h; outline: as §2
PC-3 = experiment: Anticancer activity against human PC3 cells after 48 hrs by sulforhodamine B assay; conditions: PC-3, 48 h; outline: as §2
SW-620 = experiment: Anticancer activity against human SW620 cells after 48 hrs by sulforhodamine B assay; conditions: SW-620, 48 h; outline: as §1
SK-MEL-28 = experiment: Anticancer activity against human SK-MEL-28 cells after 48 hrs by sulforhodamine B assay; conditions: SK-MEL-28, 48 h; outline: as §2
SNB-19 = experiment: Anticancer activity against human SNB19 cells after 48 hrs by sulforhodamine B assay; conditions: SNB-19, 48 h; outline: as §2

In the case of `C#C[C@@]1(O)[C@@H](CO)O[C@@H](n2ccc(N)nc2=O)[C@@H]1O` [TAS-106], the GI50 (TK-10) was 15.8 nM, the GI50 (SK-OV-3) was 79.4 nM and the GI50 (HT-29) was under 10 nM. It also gave a GI50 (CAKI-1) of under 10 nM, a GI50 (LOX IMVI) of under 10 nM and a GI50 (A549) of under 10 nM. For the same molecule, the GI50 (NCI/ADR-RES) was under 10 nM, the GI50 (T47D) was under 10 nM and the GI50 (OVCAR-8) was under 10 nM. It also gave a GI50 (OVCAR-4) of 158 nM, a GI50 (SK-MEL-2) of 12.6 nM and a GI50 (K562) of under 10 nM. It also gave a GI50 (NCI-H522) of under 10 nM, a GI50 (BT-549) of 39.8 nM and a GI50 (CCRF-CEM) of under 10 nM. The GI50 (SF-268) was 15.8 nM, the GI50 (NCI-H460) was under 10 nM and the GI50 (MDA-N) was 12.6 nM. For the same molecule, the GI50 (SR) was under 10 nM, the GI50 (U-251) was 19.9 nM and the GI50 (UACC-62) was 31.6 nM. The GI50 (A498) was under 10 nM, the GI50 (NCI-H322M) was 19.9 nM and the GI50 (HOP-92) was 63.1 nM. The GI50 (HL-60) was under 10 nM, the GI50 (SK-MEL-5) was 10 nM and the GI50 (EKVX) was 63.1 nM. For the same molecule, the GI50 (MDA-MB-435) was under 10 nM, the GI50 (COLO 205) was under 10 nM and the GI50 (ACHN) was under 10 nM. For the same molecule, the GI50 [1] was 12.6 nM, the GI50 (786-0) was under 10 nM and the GI50 (HCT-15) was under 10 nM. For the same molecule, the GI50 [2] was under 10 nM, the GI50 (NCI-H226) was 15.8 nM and the GI50 (DU-145) was under 10 nM. For the same molecule, the GI50 (SNB-75) was 15.8 nM, the GI50 (UACC-257) was 79.4 nM and the GI50 (OVCAR-5) was 50.1 nM. The GI50 (SN12C) was under 10 nM, the GI50 (HOP-62) was under 10 nM and the GI50 (MDA-MB-231) was 39.8 nM. It also gave a GI50 (M14) of 39.8 nM, a GI50 (HCC 2998) of under 10 nM and a GI50 (HCT-116) of under 10 nM. The GI50 (UO-31) was under 10 nM, the GI50 (MOLT-4) was under 10 nM and the GI50 (KM12) was under 10 nM. The GI50 (Malme-3M) was 15.8 nM, the GI50 (SF-539) was 39.8 nM and the GI50 (RXF 393) was 25.1 nM. The GI50 (MCF7) was under 10 nM, the GI50 (NCI-H23) was 31.6 nM and the GI50 (IGROV-1) was 12.6 nM. The GI50 (OVCAR-3) was 79.4 nM, the GI50 (SF-295) was under 10 nM and the GI50 (PC-3) was 31.6 nM. It also gave a GI50 (SW-620) of under 10 nM, a GI50 (SK-MEL-28) of 50.1 nM and a GI50 (SNB-19) of 63.1 nM.
